Source: ChEMBL document CHEMBL1629431, “Synthesis and antitumor activity of some 2, 3-disubstituted quinazolin-4(3H)-ones and 4, 6- disubstituted- 1, 2, 3, 4-tetrahydroquinazolin-2H-ones” (2010)

Assays:
Format in all cases: functional
OVCAR-8 = experiment: Growth inhibition of human OVCAR8 cells at 10 uM after 48 hrs by coulter counter method; details: OVCAR-8, 48 h, read-out: GI
In short: (§1)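 Single high-dose NCI 60-cell-line panel screen across nine tumor subpanels. Test solutions (0.2 mL) were added in duplicate to wells holding 1.8 mL of culture at 6 × 10⁴ cells/mL. Controls got PBS and DMSO at identical dilutions. Incubation was 48 h at 37 °C in humidified 5% CO₂. Cells were diluted 10-fold in saline, Coulter-counted and dilution-corrected. Results were expressed as percent growth inhibition versus control.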

A549 = experiment: Growth inhibition of human A549 cells at 10 uM after 48 hrs by coulter counter method; details: A549, 48 h, read-out: GI; in short: as §1
U-251 = experiment: Growth inhibition of human U251 cells at 10 uM after 48 hrs by coulter counter method; details: U-251, 48 h, read-out: GI; in short: as §1
KM12 = experiment: Growth inhibition of human KM12 cells at 10 uM after 48 hrs by coulter counter method; details: KM12, 48 h, read-out: GI; in short: as §1
SF-539 = experiment: Growth inhibition of human SF539 cells at 10 uM after 48 hrs by coulter counter method; details: SF-539, 48 h, read-out: GI; in short: as §1
T47D = experiment: Growth inhibition of human T47D cells at 10 uM after 48 hrs by coulter counter method; details: read-out: GI; in short: as §1
SK-OV-3 = experiment: Growth inhibition of human SKOV3 cells at 10 uM after 48 hrs by coulter counter method; details: SK-OV-3, 48 h, read-out: GI; in short: as §1
HL-60(TB) = experiment: Growth inhibition of human HL-60(TB) cells at 10 uM after 48 hrs by coulter counter method; details: HL-60, 48 h, read-out: GI
In short: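 Part of the NCI 60-cell-line single-high-dose panel. Cells were seeded at 6 × 10⁴ cells/mL with test solution in duplicate wells, alongside PBS/DMSO controls at identical dilutions. Plates were held 48 h at 37 °C in a humidified 5% CO₂ incubator. Cells were then diluted 10-fold in saline and counted by Coulter counter, with counts corrected for dilution. Results are percent growth of treated cells, reported as GI %.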

SK-MEL-2 = experiment: Growth inhibition of human SK-MEL-2 cells at 10 uM after 48 hrs by coulter counter method; details: SK-MEL-2, 48 h, read-out: GI; in short: as §1
CAKI-1 = experiment: Growth inhibition of human Caki1 cells at 10 uM after 48 hrs by coulter counter method; details: CAKI-1, 48 h, read-out: GI; in short: as §1
786-0 = experiment: Growth inhibition of human 786-0 cells at 10 uM after 48 hrs by coulter counter method; details: 786-0, 48 h, read-out: GI; in short: as §1
NCI-H226 = experiment: Growth inhibition of human NCI-H226 cells at 10 uM after 48 hrs by coulter counter method; details: NCI-H226, 48 h, read-out: GI; in short: as §1
K562 = experiment: Growth inhibition of human K562 cells at 10 uM after 48 hrs by coulter counter method; details: K562, 48 h, read-out: GI; in short: as §1
CCRF-CEM = experiment: Growth inhibition of human CCRF-CEM cells at 10 uM after 48 hrs by coulter counter method; details: read-out: GI; in short: as §1
MDA-MB-468 = experiment: Growth inhibition of human MDA-MB-468 cells at 10 uM after 48 hrs by coulter counter method; details: MDA-MB-468, 48 h, read-out: GI; in short: as §1
SK-MEL-28 = experiment: Growth inhibition of human SK-MEL-28 cells at 10 uM after 48 hrs by coulter counter method; details: SK-MEL-28, 48 h, read-out: GI; in short: as §1
MCF7 = experiment: Growth inhibition of human MCF7 cells at 10 uM after 48 hrs by coulter counter method; details: MCF7, 48 h, read-out: GI; in short: as §1
MOLT-4 = experiment: Growth inhibition of human MOLT4 cells at 10 uM after 48 hrs by coulter counter method; details: MOLT-4, 48 h, read-out: GI; in short: as §1
OVCAR-4 = experiment: Growth inhibition of human OVCAR4 cells at 10 uM after 48 hrs by coulter counter method; details: OVCAR-4, 48 h, read-out: GI; in short: as §1
SR = experiment: Growth inhibition of human SR cells at 10 uM after 48 hrs by coulter counter method; details: read-out: GI; in short: as §1
[1] = Growth inhibition of human Hs 578T cells at 10 uM after 48 hrs by coulter counter method; details: read-out: GI; in short: as §1
MDA-MB-231 = experiment: Growth inhibition of human MDA-MB-231 cells at 10 uM after 48 hrs by coulter counter method; details: MDA-MB-231, 48 h, read-out: GI; in short: as §1
NCI-H522 = experiment: Growth inhibition of human NCI-H522 cells at 10 uM after 48 hrs by coulter counter method; details: NCI-H522, 48 h, read-out: GI; in short: as §1
SNB-75 = experiment: Growth inhibition of human SNB75 cells at 10 uM after 48 hrs by coulter counter method; details: SNB-75, 48 h, read-out: GI; in short: as §1
UACC-62 = experiment: Growth inhibition of human UACC62 cells at 10 uM after 48 hrs by coulter counter method; details: UACC-62, 48 h, read-out: GI; in short: as §1
SF-268 = experiment: Growth inhibition of human SF268 cells at 10 uM after 48 hrs by coulter counter method; details: SF-268, 48 h, read-out: GI; in short: as §1
UO-31 = experiment: Growth inhibition of human UO31 cells at 10 uM after 48 hrs by coulter counter method; details: UO-31, 48 h, read-out: GI; in short: as §1
PC-3 = experiment: Growth inhibition of human PC3 cells at 10 uM after 48 hrs by coulter counter method; details: PC-3, 48 h, read-out: GI; in short: as §1
M14 = experiment: Growth inhibition of human M14 cells at 10 uM after 48 hrs by coulter counter method; details: M14, 48 h, read-out: GI; in short: as §1
COLO 205 = experiment: Growth inhibition of human COLO205 cells at 10 uM after 48 hrs by coulter counter method; details: COLO 205, 48 h, read-out: GI; in short: as §1
HCT-116 = experiment: Growth inhibition of human HCT116 cells at 10 uM after 48 hrs by coulter counter method; details: HCT-116, 48 h, read-out: GI; in short: as §1
NCI-H23 = experiment: Growth inhibition of human NCI-H23 cells at 10 uM after 48 hrs by coulter counter method; details: NCI-H23, 48 h, read-out: GI; in short: as §1
IGROV-1 = experiment: Growth inhibition of human IGROV1 cells at 10 uM after 48 hrs by coulter counter method; details: IGROV-1, 48 h, read-out: GI; in short: as §1
SN12C = experiment: Growth inhibition of human SN12C cells at 10 uM after 48 hrs by coulter counter method; details: read-out: GI; in short: as §1
HOP-92 = experiment: Growth inhibition of human HOP92 cells at 10 uM after 48 hrs by coulter counter method; details: HOP-92, 48 h, read-out: GI; in short: as §1

Measured: inhibition of growth at 10 µM

COc1ccc(-n2c(SC)nc3ccccc3c2=O)cc1
30%: OVCAR-8 | A549 | U-251 | KM12 | SF-539 | T47D | SK-OV-3 | HL-60(TB) | SK-MEL-2 | CAKI-1 | 786-0 | NCI-H226 | CCRF-CEM | MDA-MB-468 | SK-MEL-28 | MCF7 | MOLT-4 | OVCAR-4 | SR | [1] | MDA-MB-231 | NCI-H522 | SNB-75 | UACC-62 | SF-268 | UO-31 | PC-3 | M14 | COLO 205 | HCT-116 | NCI-H23 | IGROV-1 | SN12C
30.1%: K562

COc1ccc(C(=O)CSc2nc3ccccc3c(=O)n2-c2ccc(Cl)cc2)cc1
40.9%: MDA-MB-231
42.2%: UACC-62
53.5%: OVCAR-4
48.8%: SF-268
< 30%: NCI-H522
38.4%: M14
44.7%: SK-OV-3
71.1%: SNB-75
76.2%: OVCAR-8
35.4%: MDA-MB-468
37.2%: UO-31
34.2%: SK-MEL-2
41.3%: 786-0
37.3%: SK-MEL-28
48.6%: SF-539
65.1%: U-251
30%: KM12 | T47D | HL-60(TB) | NCI-H226 | MCF7 | MOLT-4 | SR | [1] | PC-3 | HCT-116 | NCI-H23 | SN12C
48.9%: COLO 205 | IGROV-1

COc1ccc(C(=O)CSc2nc3ccccc3c(=O)n2-c2ccc(OC)cc2)cc1
43%: HL-60(TB)
49.4%: MOLT-4
30.3%: UO-31
30%: OVCAR-8 | U-251 | KM12 | SF-539 | T47D | SK-OV-3 | SK-MEL-2 | 786-0 | NCI-H226 | SK-MEL-28 | MCF7 | OVCAR-4 | [1] | MDA-MB-231 | SNB-75 | UACC-62 | SF-268 | PC-3 | M14 | COLO 205 | HCT-116 | HOP-92 | NCI-H23 | IGROV-1 | SN12C
70.3%: CCRF-CEM
< 30%: NCI-H522
30.8%: A549 | MDA-MB-468
34.9%: SR

CCn1c(SC)nc2ccccc2c1=O
49.5%: CCRF-CEM
60.8%: HOP-92
34.8%: HL-60(TB)
42.9%: CAKI-1
30%: OVCAR-8 | A549 | U-251 | KM12 | SF-539 | T47D | SK-OV-3 | SK-MEL-2 | 786-0 | NCI-H226 | K562 | MDA-MB-468 | SK-MEL-28 | MCF7 | MOLT-4 | OVCAR-4 | SR | [1] | MDA-MB-231 | NCI-H522 | SNB-75 | UACC-62 | SF-268 | UO-31 | PC-3 | M14 | COLO 205 | HCT-116 | NCI-H23 | IGROV-1 | SN12C

O=c1c2ccccc2nc(Nc2nnc(-c3ccc(Cl)cc3)s2)n1-c1ccccc1
30%: OVCAR-8 | A549 | U-251 | KM12 | SF-539 | T47D | SK-OV-3 | HL-60(TB) | SK-MEL-2 | CAKI-1 | 786-0 | NCI-H226 | K562 | CCRF-CEM | MDA-MB-468 | SK-MEL-28 | MCF7 | MOLT-4 | OVCAR-4 | SR | [1] | MDA-MB-231 | SNB-75 | UACC-62 | SF-268 | UO-31 | PC-3 | M14 | COLO 205 | HCT-116 | HOP-92 | NCI-H23 | SN12C
65.9%: IGROV-1
31.9%: NCI-H522
